According to ChEMBL document CHEMBL4052623, “Synthesis and antiproteasomal activity of novel O-benzyl salicylamide-based inhibitors built from leucine and phenylalanine” (Eur J Med Chem, 2017):

Key:
CCRF-CEM = assay: Antiproliferative activity against human CEM cells after 72 hrs by calcein AM staining based fluorescence assay; assay type: functional
Outline: (§1)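 Cells treated with three-fold compound dilutions in triplicate for 72 h. Calcein AM added afterwards and live-cell fluorescence read at 485/538 nm (ex/em). GI50, the concentration lethal to 50% of tumour cells, calculated from dose-response curves.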

U-266 = assay: Antiproliferative activity against human U266 cells after 72 hrs by calcein AM staining based fluorescence assay; assay type: functional; details: U-266, 72 h; outline: as §1
K562 = assay: Antiproliferative activity against human K562 cells after 72 hrs by calcein AM staining based fluorescence assay; assay type: functional; details: K562, 72 h; outline: as §1
[1] = target: Proteasome Macropain subunit (Homo sapiens) (UniProt P49721); assay: Inhibition of trypsin like activity of 26S proteasome beta 2 subunit in human U266 cells assessed as residual activity using […] as substrate at 10 uM preincubated for 1 hr followed by substrate addition and measured after 4 hrs by fluorescence assay relative to control; assay type: cell-based
Proteasome Macropain subunit (Homo sapiens), sequence (P49721 whole entry): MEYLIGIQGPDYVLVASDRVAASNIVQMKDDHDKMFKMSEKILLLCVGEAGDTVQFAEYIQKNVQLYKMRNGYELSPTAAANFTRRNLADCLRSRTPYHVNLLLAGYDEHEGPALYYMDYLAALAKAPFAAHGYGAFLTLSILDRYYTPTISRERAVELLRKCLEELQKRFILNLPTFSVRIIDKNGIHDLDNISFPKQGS

[2] = target: T1, Proteasome Macropain subunit MB1 (Homo sapiens) (UniProt P28074); assay: Inhibition of chymotrypsin like activity of 26S proteasome beta 5 subunit in human U266 cells assessed as residual activity using N-Suc-LLVY-AMC as substrate at 10 uM preincubated for 1 hr followed by substrate addition and measured after 4 hrs by fluorescence assay relative to control; assay type: cell-based
T1 sequence (whole entry): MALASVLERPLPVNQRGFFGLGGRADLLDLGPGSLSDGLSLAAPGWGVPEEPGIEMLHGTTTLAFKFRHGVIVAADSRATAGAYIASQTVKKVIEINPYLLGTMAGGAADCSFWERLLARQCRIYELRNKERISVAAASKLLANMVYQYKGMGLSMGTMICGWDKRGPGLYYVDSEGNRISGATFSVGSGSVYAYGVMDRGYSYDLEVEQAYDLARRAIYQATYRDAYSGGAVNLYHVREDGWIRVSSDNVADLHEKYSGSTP

[3] = target: T2, Proteasome Macropain subunit MB1 (Homo sapiens, UniProt P28074); assay: Inhibition of chymotrypsin-like activity of 26S proteasome beta 5 subunit in human U266 cells using Suc-LLVY-aminoluciferin as substrate after 1 hr by Proteosome-Glo luminescence assay; assay type: cell-based
T2 sequence (P28074 whole entry): T1 sequence (whole entry)
Outline: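 U266 multiple myeloma cells plated at 20,000 cells/well and exposed to varying compound concentrations for 1 h at 37 °C, in duplicate. 26S proteasome activity measured immediately as luciferase-coupled hydrolysis of the β5 substrate Suc-LLVY-aminoluciferin (Proteasome-Glo), read by luminescence. Activity normalised to untreated cells; IC50 derived from dose-response curves.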

[4] = target: T3, Proteasome component C5 (Homo sapiens) (UniProt P20618); assay: Inhibition of caspase like activity of 26S proteasome beta 1 subunit in human U266 cells assessed as residual activity using […] as substrate at 10 uM preincubated for 1 hr followed by substrate addition and measured after 4 hrs by fluorescence assay relative to control; assay type: cell-based
T3 sequence (whole entry): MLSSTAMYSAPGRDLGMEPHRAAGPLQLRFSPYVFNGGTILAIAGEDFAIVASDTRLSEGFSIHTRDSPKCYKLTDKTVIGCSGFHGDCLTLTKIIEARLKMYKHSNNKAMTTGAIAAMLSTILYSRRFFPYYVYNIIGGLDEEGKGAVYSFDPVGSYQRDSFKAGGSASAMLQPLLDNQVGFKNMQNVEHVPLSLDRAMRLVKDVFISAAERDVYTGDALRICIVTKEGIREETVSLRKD

Row | GI50 (CCRF-CEM) [µM] | GI50 (K562) [µM] | Activity [1] [%] | Activity [2] [%] | IC50 [3] [nM] | Activity [4] [%] | SMILES | GI50 (U-266) [µM]
1 | 51 | > 100 |  |  |  |  | COC(=O)[C@@H](CC(C)C)NC(=O)[C@H](CC(C)C)NC(=O)[C@H](CC(C)C)NC(=O)c1cc(Cl)ccc1OCc1ccccc1 | 82
2 | 15.1 | 44.2 |  |  |  |  | CON(C)C(=O)[C@H](Cc1ccccc1)NC(=O)[C@H](CC(C)C)NC(=O)[C@H](CC(C)C)NC(=O)c1cc(Cl)ccc1OCc1ccccc1 | 47.2
3 | 48.5 | 58.5 |  |  |  |  | COC(=O)[C@H](CC(C)C)NC(=O)[C@H](Cc1ccccc1)NC(=O)[C@H](CC(C)C)NC(=O)c1cc(Cl)ccc1OCc1ccccc1 | 83.7
4 | 48.2 | 93.6 |  |  |  |  | CON(C)C(=O)[C@H](Cc1ccccc1)NC(=O)[C@H](CC(C)C)NC(=O)c1cc(Cl)ccc1O | 79.2
5 | 17.2 | 30.9 |  |  |  |  | CON(C)C(=O)[C@H](CC(C)C)NC(=O)[C@H](Cc1ccccc1)NC(=O)[C@H](CC(C)C)NC(=O)c1cc(Cl)ccc1O | 32.8
6 | 15.1 | 17.3 | 92 | 95 | > 1000 | 39.9 | CC(C)CC(C=O)NC(=O)[C@H](Cc1ccccc1)NC(=O)c1cc(Cl)ccc1OCc1ccccc1 (some centres undefined) | 17.7
7 | 55.5 | 99.1 |  |  |  |  | CON(C)C(=O)[C@H](Cc1ccccc1)NC(=O)c1cc(Cl)ccc1O | 72.4
8 | 11.5 | 34 |  |  |  |  | CON(C)C(=O)[C@@H](CC(C)C)NC(=O)[C@H](CC(C)C)NC(=O)[C@H](CC(C)C)NC(=O)c1cc(Cl)ccc1OCc1ccccc1 | 23.7
9 | 0.41 | 0.76 | 54.2 | 11.8 | 57 | 34.6 | CC(C)C[C@@H](C=O)NC(=O)[C@H](CC(C)C)NC(=O)[C@H](CC(C)C)NC(=O)c1cc(Cl)ccc1OCc1ccccc1 | 0.2
10 | 16.3 | 22.2 |  |  |  |  | CON(C)C(=O)[C@H](Cc1ccccc1)NC(=O)[C@H](Cc1ccccc1)NC(=O)[C@H](CC(C)C)NC(=O)c1cc(Cl)ccc1O | 23.1
11 | 64.1 | 90.9 |  |  |  |  | CON(C)C(=O)[C@H](CC(C)C)NC(=O)[C@H](Cc1ccccc1)NC(=O)c1cc(Cl)ccc1O | 71.6
12 | 22.2 | 33.2 |  |  |  |  | CON(C)C(=O)[C@H](CC(C)C)NC(=O)[C@H](CC(C)C)NC(=O)c1cc(Cl)ccc1OCc1ccccc1 | 35.2
13 | 15.5 | 27.1 | 78.4 | 97.3 | > 1000 | 71.5 | O=C[C@H](Cc1ccccc1)NC(=O)[C@H](Cc1ccccc1)NC(=O)c1cc(Cl)ccc1OCc1ccccc1 | 21.7
14 | 54.2 | 79.5 |  |  |  |  | CON(C)C(=O)C(Cc1ccccc1)NC(=O)[C@H](Cc1ccccc1)NC(=O)c1cc(Cl)ccc1O (some centres undefined) | 68.7
15 | 11 | 16.3 | 85.9 | 85.2 | > 1000 | 67.8 | CC(C)C[C@H](NC(=O)c1cc(Cl)ccc1OCc1ccccc1)C(=O)N[C@H](C=O)Cc1ccccc1 | 14.8
16 | 30.6 | 55.6 |  |  |  |  | CON(C)C(=O)[C@H](CC(C)C)NC(=O)[C@H](CC(C)C)NC(=O)[C@H](CC(C)C)NC(=O)c1cc(Cl)ccc1OCc1ccccc1 | 55.2
17 | 27.7 | 57.9 | 81 | > 100 | > 1000 | > 100 | CC(C)C[C@H](NC(=O)c1cc(Cl)ccc1O)C(=O)N[C@H](C=O)Cc1ccccc1 | 64.9
18 | 48 | 72 |  |  |  |  | COC(=O)[C@H](Cc1ccccc1)NC(=O)[C@H](Cc1ccccc1)NC(=O)[C@H](CC(C)C)NC(=O)c1cc(Cl)ccc1OCc1ccccc1 | 82.1
19 | 17.7 | 33.3 | 70.2 | 70.8 | > 1000 | 53 | O=C[C@H](Cc1ccccc1)NC(=O)c1cc(Cl)ccc1OCc1ccccc1 | 63.8

Row | GI50 (CCRF-CEM) [µM] | GI50 (K562) [µM] | Activity [1] [%] | Activity [2] [%] | IC50 [3] [nM] | Activity [4] [%] | SMILES | GI50 (U-266) [µM]
20 | 28.6 | 29.6 |  |  |  |  | CON(C)C(=O)[C@H](Cc1ccccc1)NC(=O)[C@H](Cc1ccccc1)NC(=O)c1cc(Cl)ccc1OCc1ccccc1 | 72.1
21 | 58.6 | > 100 |  |  |  |  | CON(C)C(=O)[C@H](CC(C)C)NC(=O)c1cc(Cl)ccc1O | > 100
22 | 35.7 | 34.7 |  |  |  |  | CON(C)C(=O)[C@H](Cc1ccccc1)NC(=O)[C@H](Cc1ccccc1)NC(=O)[C@H](CC(C)C)NC(=O)c1cc(Cl)ccc1OCc1ccccc1 | 56.3
23 | 31.4 | 70.3 |  |  |  |  | COC(=O)[C@H](Cc1ccccc1)NC(=O)[C@H](CC(C)C)NC(=O)[C@H](CC(C)C)NC(=O)c1cc(Cl)ccc1OCc1ccccc1 | 72.2
24 | 16.3 | 21 | 88.1 | 84.3 | > 1000 | 35.3 | CC(C)CC(C=O)NC(=O)[C@H](CC(C)C)NC(=O)c1cc(Cl)ccc1OCc1ccccc1 (some centres undefined) | 37
25 | 24.3 | 23.6 | 57.5 | 68.8 | > 1000 | 68.2 | CC(C)C[C@@H](C=O)NC(=O)c1cc(Cl)ccc1OCc1ccccc1 | 55.8
26 | 0.4 | 0.73 | > 100 | 20.7 | 75 | 19.7 | CC(C)C[C@H](NC(=O)c1cc(Cl)ccc1OCc1ccccc1)C(=O)N[C@@H](Cc1ccccc1)C(=O)N[C@@H](C=O)CC(C)C | 0.21
27 | 45.2 | 42.7 |  |  |  |  | CON(C)C(=O)[C@H](CC(C)C)NC(=O)c1cc(Cl)ccc1OCc1ccccc1 | 54.1
28 | 17.6 | 28.9 |  |  |  |  | CON(C)C(=O)[C@@H](CC(C)C)NC(=O)[C@H](Cc1ccccc1)NC(=O)[C@H](CC(C)C)NC(=O)c1cc(Cl)ccc1OCc1ccccc1 | 22.6
29 | 68.2 | > 100 |  |  |  |  | COC(=O)[C@@H](CC(C)C)NC(=O)[C@H](Cc1ccccc1)NC(=O)[C@H](CC(C)C)NC(=O)c1cc(Cl)ccc1OCc1ccccc1 | 88.5
30 | 19.5 | 22.5 |  |  |  |  | CON(C)C(=O)[C@H](Cc1ccccc1)NC(=O)[C@H](CC(C)C)NC(=O)c1cc(Cl)ccc1OCc1ccccc1 | 81.9
31 | 19 | 16.4 |  |  |  |  | CON(C)C(=O)[C@H](CC(C)C)NC(=O)[C@H](Cc1ccccc1)NC(=O)[C@H](CC(C)C)NC(=O)c1cc(Cl)ccc1OCc1ccccc1 | 48.6
32 | 48.4 | 87.5 |  |  |  |  | COC(=O)[C@H](CC(C)C)NC(=O)[C@H](CC(C)C)NC(=O)[C@H](CC(C)C)NC(=O)c1cc(Cl)ccc1OCc1ccccc1 | 84.9
33 | 65.2 | 50.9 |  |  |  |  | CON(C)C(=O)[C@H](Cc1ccccc1)NC(=O)c1cc(Cl)ccc1OCc1ccccc1 | 92.3
34 | 0.58 | 0.98 | 74.3 | 18 | 182 | 35.5 | CC(C)C[C@H](NC(=O)c1cc(Cl)ccc1OCc1ccccc1)C(=O)N[C@@H](CC(C)C)C(=O)N[C@@H](C=O)CC(C)C | 0.38
35 | 10.8 | 27.3 |  |  |  |  | CC(C)C[C@H](NC(=O)c1cc(Cl)ccc1O)C(=O)N[C@@H](Cc1ccccc1)C(=O)N[C@H](CO)Cc1ccccc1 | 18.9
36 | 63 | 98.1 |  |  |  |  | CON(C)C(=O)[C@H](CC(C)C)NC(=O)[C@H](CC(C)C)NC(=O)c1cc(Cl)ccc1O | 69
37 | 32.2 | 25.8 |  |  |  |  | CON(C)C(=O)[C@@H](CC(C)C)NC(=O)[C@H](Cc1ccccc1)NC(=O)c1cc(Cl)ccc1OCc1ccccc1 | 67.4
38 | 8.45 | 22.4 |  |  |  |  | CC(C)C[C@@H](CO)NC(=O)[C@H](Cc1ccccc1)NC(=O)[C@H](CC(C)C)NC(=O)c1cc(Cl)ccc1O | 11.8
